Only some compounds are listed: those with a hit (about 3% of all), similar ones and a draw of the others.
SENP8 block-1: SENP8 (human) protease inhibition; Q96LD8; recombinant SENP8, Nedd8 substrate fluorescence; inhibition, % at 20 µM; 0.64% of 360,000 active; in the data active = inhibition mostly above about 40%, no sharp cut-off; inactive = mostly below about 27%
Apaf-1 inh: blocks human Apaf-1 apoptosome activity; reconstituted apoptosome caspase-3 activity, DEVD-Rh110 fluorescence; inhibition, % at 20 µM; 0.71% of 330,000 active; AID 489030; active = inhibition of at least 40% at 20 µM;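 also: plate controls were DMSO wells for no effect and DEVD-CHO caspase inhibitor wells for full effect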
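Material: reconstituted apoptosome with Apaf-1, cytochrome c, caspase-9, procaspase-3, dATP; medium: pH 7.5 Hepes buffer with CHAPS, BSA, DTT; also added: cytochrome c and DEVD-Rh110 substrate; timing: 30 min plus 50 min, RT; signal: Rh110 fluorescence intensity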
SENP8 block-2: blocks the human protease SENP8; Q96LD8; purified SENP8, Z-RLRGG-aminoluciferin cleavage, luminescence; inhibition, % at 10 µM; 1.2% of 330,000 active; in the data active = inhibition above about 50%
SENP7 block: blocks the human protease SENP7; Q9BQF6; recombinant SENP7, Z-RLRGG-aminoluciferin luminescence, 40 min; inhibition, % at 5 µM; 1.5% of 330,000 active; AID 434973;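 active = inhibition above about 50% at the single test dose, limit read from the data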;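 also: plate controls were DMSO with enzyme for no effect and no enzyme buffer wells for full effect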
SENP6 inh: SENP6 protease inhibition; inhibition, % at 10 µM; 1.8% of 330,000 active; Recombinant SENP6 catalytic domain, aminoluciferin luminescence;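 active = inhibition above about 50% at the single tested dose, limit read from the data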;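 also: plate controls were DMSO wells with enzyme for no effect and DMSO wells lacking enzyme for full effect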
Target sequence (Q9GZR1 628-1112 limits assumed): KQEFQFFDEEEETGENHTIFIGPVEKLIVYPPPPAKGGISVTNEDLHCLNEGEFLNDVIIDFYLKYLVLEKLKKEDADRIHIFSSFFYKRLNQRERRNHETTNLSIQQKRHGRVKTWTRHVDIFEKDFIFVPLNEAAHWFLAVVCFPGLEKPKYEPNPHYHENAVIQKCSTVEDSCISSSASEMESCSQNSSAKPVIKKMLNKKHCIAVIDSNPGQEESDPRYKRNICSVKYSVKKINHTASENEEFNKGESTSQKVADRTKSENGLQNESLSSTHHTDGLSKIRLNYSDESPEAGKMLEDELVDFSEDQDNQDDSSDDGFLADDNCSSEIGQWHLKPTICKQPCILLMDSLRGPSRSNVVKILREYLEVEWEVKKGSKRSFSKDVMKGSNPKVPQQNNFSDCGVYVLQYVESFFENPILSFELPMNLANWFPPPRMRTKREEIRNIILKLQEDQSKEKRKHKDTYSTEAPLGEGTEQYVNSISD
UBC13 inh: human UBC13 polyubiquitination inhibition; P61088; UBC13 polyubiquitin chain formation, TR-FRET; inhibition, % at 20 µM; 0.47% of 330,000 active; AID 485273; in the data active = inhibition above about 45%, passing the limit was not always enough
SENP8 conf: human SENP8 inhibition, confirmed. shares compounds with SENP7 block. Recombinant SENP8, Z-RLRGG-aminoluciferin luminescence, 60 min. inhibition, % at 12.5 µM. 40% of 6,200 active. AID 488912;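 active = mean inhibition across replicates above about 50%, limit read from the data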
SENP6 conf: human SENP6 inhibition, confirmed; recombinant SENP6, Z-RLRGG-aminoluciferin luminescence; AID 488915; shares compounds with SENP7 block; inhibition, % at 12.5 µM; 58% of 6,200 active
SENP7 conf: confirmation of human SENP7 protease inhibitors; 69% of 6,200 active; inhibition, % at 12.5 µM; AID 488917; shares compounds with SENP7 block; recombinant SENP7, Z-RLRGG-aminoluciferin luminescence, 40 min
Casp3 select: selectivity test for SENP inhibitors: human caspase-3 inhibition. shares compounds with SENP7 block. purified caspase-3, Z-DEVD-aminoluciferin luminescence, 60 min. inhibition, % at 12.5 µM. 60% of 6,200 active. AID 488918;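 active = mean inhibition above about 50%, limit read from the data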;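 also: plate controls were enzyme with DMSO for no effect and wells without caspase-3 for full effect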
Luc interf: interferes with luciferase luminescence in SENP counter-screen | Pre-incubated SENP8/Z-RLRGG-aminoluciferin, luciferase luminescence interference | inhibition, % at 12.5 µM | shares compounds with SENP7 block | 39% of 6,200 active;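 active = mean inhibition above about 50% when retested at one dose, limit read from the data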;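 also: plate controls were DMSO wells with completed reaction for no effect and substrate without enzyme for full effect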
The depositor's hits bear a star; i = inactive; ? = inconclusive; / = not tested or not shown.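 The calls were made as follows, unless noted: active = mean inhibition above about 50% in the one-dose retest (limit read from the data); inactive = the rest.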

SMILES | SENP8 block-1 | Apaf-1 inh | SENP8 block-2 | SENP7 block | SENP6 inh | UBC13 inh | SENP8 conf | SENP6 conf | SENP7 conf | Casp3 select | Luc interf
CCOc1cc(C)c(Cl)cc1S(=O)(=O)N(CC)CC | 15 | 5 | 63* | -5 | 3 | -4 | 4 | 10 | 11 | 3 | 4
NC(c1csc(Nc2nccc(C(F)(F)F)n2)n1)C1CCCCC1 (centres undefined) | 14 | / | / | / | / | / | / | / | / | / | /
CC1CCCN(CCCNC(=O)c2coc3nc4ccccc4nc23)C1 (centres undefined) | -403 | 8 | 59* | 51* | 81* | 10 | 73* | 66* | 86* | 89* | 75*
O=C1/C(=C\c2ccc(O)c(O)c2)SC(=S)N1Cc1ccccc1 | 36* | 20 | 47 | -8 | 55* | -74 | 70* | 69* | 72* | 18 | 49
COc1cccc2sc3cc(NCc4ccc5c(c4)OCO5)ccc3c(=O)c12 | -487 | 19 | 14 | 58* | 11 | ? | 2 | 2 | 3 | 15 | 12
CC(=O)Nc1nc2ccc(Br)cc2s1 | 13 | 1 | 56* | 70* | 80* | 4 | 72* | 69* | 92* | 74* | 59*
COCCCNC(=O)c1cccn2c(=O)c3cc4ccccc4cc3nc12 | -94 | -2 | 85* | 30 | 82* | -84 | -19 | -10 | -6 | -9 | -5
Cc1cc(Br)cn2c(Cc3ccsc3)c(C(C)(C)C)nc12 | -207 | / | / | / | / | / | / | / | / | / | /
CCOc1[nH]n(-c2ccccc2)c(=O)c1C=Nc1ccc(C)cc1 | 22 | 0 | -12 | -3 | -11 | 3 | / | / | / | / | /
Nc1ccn([C@@H]2O[C@H](CNCc3cccc(OC4CCCC4)c3)[C@@H](O)[C@H]2O)c(=O)n1 | 4 | / | / | / | / | / | / | / | / | / | /
COc1ccc2cc(-c3cc(C(=O)O)c4ccccc4n3)ccc2c1 | i | 9 | 54* | 63* | 83* | 6 | 73* | 72* | 88* | 81* | 40
COC(=O)c1sc(-c2ccc(Cl)cc2)cc1N | -305 | 9 | 63* | 68* | 81* | 7 | 54* | 69* | 91* | 44 | 15
CN[C@@H](CO)C(=O)NC[C@H]1O[C@@H](n2cnc3c(=O)[nH]c(N)nc32)[C@H](O)[C@@H]1O | 18 | / | / | / | / | / | / | / | / | / | /
CCOC(=O)C1CCCN(C(=O)c2cc3cc4ccc(OC)cc4nc3o2)C1 (centres undefined) | -311 | 3 | -4 | 9 | 3 | 0 | / | / | / | / | /
CCN(CC)c1ccc(C=Nc2ccc(C)cc2C)c(O)c1 | 21 | 5 | -7 | 2 | -6 | 18 | / | / | / | / | /
CCCCc1c(Cc2cccc(F)c2)ncn1CCc1ccccc1OC | 10 | / | / | / | / | / | / | / | / | / | /
O=C(/C=C/[C@H]1O[C@@H](n2cnc3c(NC(=O)c4ccccc4)ncnc32)[C@H](O)[C@@H]1O)NCCc1ccc(F)cc1 | 23 | / | / | / | / | / | / | / | / | / | /
COc1ccc(-c2sc3ccccc3c2-c2cc(OC)ccc2C=O)cc1 | 6 | / | / | / | / | / | / | / | / | / | /
CCOc1cc(/C=N/NC(=O)c2cc(C)n(-c3ccc(F)cc3)c2C)ccc1O | -180 | -22 | -1 | 1 | -12 | 23 | / | / | / | / | /
O=C(O)c1cc(-c2ccc3ccccc3c2)nc2ccc(F)cc12 | -369 | 2 | 66* | 33 | 73* | 8 | -2 | 6 | 14 | 9 | 24
Cc1ccc(C(=O)N/N=C\c2ccc([N+](=O)[O-])s2)cn1 | 32 | 7 | 31 | 11 | 39 | -32 | / | / | / | / | /
COc1ccc(C2=NN3C(C2)c2ccccc2OC3c2cccs2)cc1 (centres undefined) | -23 | -8 | 28 | 15 | -24 | -2 | / | / | / | / | /
COc1cccc(-c2cc(NC(C)=O)c3ncc(-c4ccc(OC)c(OC)c4)n3c2)c1 | -328 | / | / | / | / | / | / | / | / | / | /

From PubChem
